Source: ChEMBL document CHEMBL1944507, “Structure-activity relationships for amide-, carbamate-, and urea-linked analogues of the tuberculosis drug (6S)-2-nitro-6-{[4-(trifluoromethoxy)benzyl]oxy}-6,7-dihydro-5H-imidazo[2,1-b][1,3]oxazine (PA-824)” (J Med Chem, 2012)
Values after ≈ are worked out from the molar mass of the structure shown.

Assays:
[1] = Kinetic solubility of the compound in water at pH 7 by HPLC analysis; type: physicochemical; settings: read-out: Kinetic_solubility
[2] = test system: Mycobacterium tuberculosis; assay: Antimicrobial activity against Mycobacterium tuberculosis infected in BALB/c mouse assessed as fold reduction in lung CFU at 100 mg/kg, po administered 11 days after post infection qd for 5 days per week for 3 weeks relative to PA-824; type: functional
Summary of the method: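 Groups of 7 M. tb-infected BALB/c mice dosed orally at 100 mg/kg daily, 5 days/week for 3 weeks, starting on day 11 postinfection. Readout is the average lung CFU reduction in treated mice divided by the average CFU reduction in mice given the reference nitroimidazooxazine.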

[3] = Metabolic stability of the compound in CD-1 mouse liver microsomes assessed as compound remaining after 1 hr; type: ADME, Microsome; settings: read-out: Stability
Summary of the method: (§1)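 Pooled human or CD-1 mouse liver microsomes incubated with compound for 1 h. Percentage of compound remaining calculated from analyte/internal standard peak area ratios.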

[4] = Metabolic stability of the compound in human liver microsomes assessed as compound remaining after 1 hr; type: ADME, Microsome; settings: read-out: Stability; summary of the method: as §1
[5] = AUC (0 to infinity) in CD-1 mouse plasma at 40 mg/kg, po; type: ADME, organism-based; design: dose 40 mg/kg, route oral, time infinity
Summary of the method: (§2)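 CD-1 mice given a single oral dose of 40 mg/kg, suspended in 0.5% carboxymethylcellulose/0.08% Tween 80 in water. Plasma and lung samples quantified by LC-MS/MS. AUC extrapolated to infinity. Lung/plasma ratio is lung AUC divided by plasma AUC.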

[6] = Cmax in CD-1 mouse lung at 40 mg/kg, po; type: ADME, organism-based; design: dose 40 mg/kg, route oral; summary of the method: as §2
[7] = Ratio AUC (0 to infinity) in CD-1 mouse lung to AUC (0 to infinity) in CD-1 mouse plasma at 40 mg/kg, po; type: ADME, organism-based; design: dose 40 mg/kg, route oral; settings: read-out: Ratio AUC; summary of the method: as §2
[8] = Half life in CD-1 mouse plasma at 40 mg/kg, po; type: ADME, organism-based; design: dose 40 mg/kg, route oral; summary of the method: as §2
[9] = AUC (0 to infinity) in CD-1 mouse lung at 40 mg/kg, po; type: ADME, organism-based; design: dose 40 mg/kg, route oral, time infinity; summary of the method: as §2
[10] = Cmax in CD-1 mouse plasma at 40 mg/kg, po; type: ADME, organism-based; design: dose 40 mg/kg, route oral; summary of the method: as §2
[11] = test system: Mycobacterium tuberculosis; assay: Antimicrobial activity against Mycobacterium tuberculosis infected in BALB/c mouse assessed as fold reduction in lung CFU at 100 mg/kg, po administered 70 days after post infection qd for 5 days per week for 3 weeks relative to OPC-67683; type: functional
Summary of the method: (§3)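 Chronic infection model in M. tb-infected BALB/c mice: oral dosing at 100 mg/kg daily, 5 days/week for 3 weeks, beginning about 70 days postinfection. Result expressed as fold lung CFU reduction relative to the reference drug.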

[12] = Half life in CD-1 mouse lung at 40 mg/kg, po; type: ADME, organism-based; design: dose 40 mg/kg, route oral; summary of the method: as §2
[13] = test system: Mycobacterium tuberculosis; assay: Antimicrobial activity against Mycobacterium tuberculosis infected in BALB/c mouse assessed as fold reduction in lung CFU at 100 mg/kg, po administered 70 days after post infection qd for 5 days per week for 3 weeks; type: functional; summary of the method: as §3
[14] = test system: Mycobacterium tuberculosis; assay: Antimicrobial activity against Mycobacterium tuberculosis infected in chronic BALB/c mouse infection model assessed as fold reduction in lung CFU at 100 mg/kg, po dministered 50 days after post infection qd for 5 days per week for 3 weeks; type: functional
Salmonella typhimurium [15] = assay: Induction of mutagenesis in Salmonella Typhimurium TA100 in absence of rat liver S9 fraction by Ames test; type: toxicity, organism-based; settings: salmonella enterica subsp. enterica serovar typhimurium
Summary of the method: (§4)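 MicroAmes reverse mutation screen in Salmonella TA98 and TA100, preincubated with and without rat liver S9, at 0.25-250 μg/well.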

Salmonella typhimurium [16] = assay: Induction of mutagenesis in Salmonella Typhimurium TA100 in presence of rat liver S9 fraction by Ames test; type: toxicity, organism-based; settings: salmonella enterica subsp. enterica serovar typhimurium; summary of the method: as §4
Salmonella typhimurium [17] = assay: Induction of mutagenesis in Salmonella Typhimurium TA98 in presence of rat liver S9 fraction by Ames test; type: toxicity, organism-based; settings: salmonella enterica subsp. enterica serovar typhimurium; summary of the method: as §4
[18] = Plasma protein binding in human at 10 uM; type: ADME, cell-free; settings: read-out: PPB (converted)
Summary of the method: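 Human plasma protein binding measured by equilibrium dialysis, with overnight incubation of compound at 10 μM containing 1% DMSO.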

[19] = Thermodynamic solubility of the compound at pH 1; type: physicochemical; settings: buffer, read-out: Therm_solubility
[20] = Octanol-water partition coefficient, log P of the compound by shake-flask method; type: physicochemical
Summary of the method: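 Octanol-water partition coefficient measured by the shake-flask method.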

Salmonella typhimurium [21] = assay: Induction of mutagenesis in Salmonella Typhimurium TA98 in absence of rat liver S9 fraction by Ames test; type: toxicity, organism-based; settings: salmonella enterica subsp. enterica serovar typhimurium; summary of the method: as §4
[22] = Thermodynamic solubility of the compound at pH 7.4; type: physicochemical; settings: buffer, read-out: Therm_solubility

Compound: O=C(N[C@@H]1COc2nc([N+](=O)[O-])cn2C1)c1ccc(OC(F)(F)F)cc1
- solubility kinetic [1]: 109 µg/mL (≈ 293 µM)

Compound: CN(C(=O)c1ccc(OC(F)(F)F)cc1)[C@@H]1COc2nc([N+](=O)[O-])cn2C1
- solubility kinetic [1]: 17 µg/mL (≈ 44 µM)

Compound: O=[N+]([O-])c1cn2c(n1)OC[C@@H](NS(=O)(=O)c1ccc(OC(F)(F)F)cc1)C2
- solubility kinetic [1]: 6.1 µg/mL (≈ 14.9 µM)

Compound: CN([C@@H]1COc2nc([N+](=O)[O-])cn2C1)S(=O)(=O)c1ccc(OC(F)(F)F)cc1
- solubility kinetic [1]: 15 µg/mL (≈ 35.5 µM)

Compound: O=C(CN[C@@H]1COc2nc([N+](=O)[O-])cn2C1)c1ccc(OC(F)(F)F)cc1
- solubility kinetic [1]: 21 µg/mL (≈ 54.4 µM)

Compound: O=C(Nc1ccc(OC(F)(F)F)cc1)N[C@@H]1COc2nc([N+](=O)[O-])cn2C1
- solubility kinetic [1]: 93 µg/mL (≈ 240 µM)

Compound: O=C(N[C@@H]1COc2nc([N+](=O)[O-])cn2C1)OCc1ccc(-c2ccc(OC(F)(F)F)cc2)cc1
- solubility kinetic [1]: 0.67 µg/mL (≈ 1.4 µM)

Compound: O=C(Nc1cccc(-c2ccc(OC(F)(F)F)cc2)c1)N[C@@H]1COc2nc([N+](=O)[O-])cn2C1
- fold change (FC) [2]: <0.01
- remaining at 1 h [3]: 88%
- solubility kinetic [1]: 3 µg/mL (≈ 6.47 µM)
- remaining at 1 h [4]: 86%

Compound: O=C(Nc1ccc(-c2ccc(OC(F)(F)F)cc2)cc1)N[C@@H]1COc2nc([N+](=O)[O-])cn2C1
- AUC(0-inf) [5]: 6610 ng·h/mL
- fold change (FC) [2]: 1
- Cmax [6]: 4700 ng/mL
- Kp [7]: > 9
- half-life [8]: 378 min
- remaining at 1 h [3]: 90%
- solubility kinetic [1]: 0.17 µg/mL (≈ 0.367 µM)
- AUC(0-inf) [9]: > 60000 ng·h/mL
- remaining at 1 h [4]: 91%
- Cmax [10]: 480 ng/mL

Compound: O=C(NCc1ccc(-c2ccc(OC(F)(F)F)cc2)cc1)N[C@@H]1COc2nc([N+](=O)[O-])cn2C1
- solubility kinetic [1]: 0.94 µg/mL (≈ 1.97 µM)

Compound: O=C(Nc1cccc(-c2ccc(OC(F)(F)F)cc2)c1)O[C@@H]1COc2nc([N+](=O)[O-])cn2C1
- fold change (FC) [2]: 3.4
- remaining at 1 h [3]: 93%
- solubility kinetic [1]: 0.07 µg/mL (≈ 0.151 µM)
- remaining at 1 h [4]: 88%

Compound: O=C(Nc1cccc(-c2ccc(C(F)(F)F)nc2)c1)O[C@@H]1COc2nc([N+](=O)[O-])cn2C1
- fold change (FC) [2]: 0.02
- remaining at 1 h [3]: 80%
- solubility kinetic [1]: 5.8 µg/mL (≈ 12.9 µM)
- remaining at 1 h [4]: 89%

Compound: O=C(Nc1ccc(-c2ccc(OC(F)(F)F)cc2)cc1)O[C@@H]1COc2nc([N+](=O)[O-])cn2C1
- AUC(0-inf) [5]: 44900 ng·h/mL
- fold change (FC) [2]: 5
- Cmax [6]: 6900 ng/mL
- Kp [7]: > 3
- half-life [8]: 3740 min
- remaining at 1 h [3]: 98%
- AUC(0-inf) [9]: > 136000 ng·h/mL
- remaining at 1 h [4]: 100%
- fold change (FC) [11]: 0.35
- Cmax [10]: 520 ng/mL

Compound: O=C(NCc1ccc(-c2ccc(OC(F)(F)F)cc2)cc1)O[C@@H]1COc2nc([N+](=O)[O-])cn2C1
- solubility kinetic [1]: 0.34 µg/mL (≈ 0.711 µM)

Compound: O=C(O[C@@H]1COc2nc([N+](=O)[O-])cn2C1)N1CC[C@H](Oc2ccc(OC(F)(F)F)cc2)C1
- solubility kinetic [1]: 21 µg/mL (≈ 45.8 µM)

Compound: O=C(O[C@@H]1COc2nc([N+](=O)[O-])cn2C1)N1CCC(Oc2ccc(C(F)(F)F)nc2)CC1
- solubility kinetic [1]: 94 µg/mL (≈ 206 µM)

Compound: CN(Cc1ccc(OC(F)(F)F)cc1)C1CCN(C(=O)O[C@@H]2COc3nc([N+](=O)[O-])cn3C2)CC1
- solubility kinetic [1]: 11 µg/mL (≈ 22 µM)

Compound: O=C(COc1ccc(-c2ccc(OC(F)(F)F)cc2)cc1)N[C@@H]1COc2nc([N+](=O)[O-])cn2C1
- solubility kinetic [1]: 0.96 µg/mL (≈ 2.01 µM)

Compound: O=C(Cc1ccc(-c2ccc(OC(F)(F)F)cc2)cc1)N[C@@H]1COc2nc([N+](=O)[O-])cn2C1
- solubility kinetic [1]: 1.8 µg/mL (≈ 3.89 µM)

Compound: O=C(CO[C@@H]1COc2nc([N+](=O)[O-])cn2C1)Nc1ccc(OC(F)(F)F)cc1
- fold change (FC) [2]: 0.33
- remaining at 1 h [3]: 85%
- solubility kinetic [1]: 68 µg/mL (≈ 169 µM)
- remaining at 1 h [4]: 100%

Compound: CN(C(=O)N(C)[C@@H]1COc2nc([N+](=O)[O-])cn2C1)c1ccc(OC(F)(F)F)cc1
- solubility kinetic [1]: 38 µg/mL (≈ 91.5 µM)

Compound: O=[N+]([O-])c1cn2c(n1)OC[C@@H](NC(=S)Nc1ccc(OC(F)(F)F)cc1)C2
- solubility kinetic [1]: 12 µg/mL (≈ 29.8 µM)

Compound: O=C(NCc1ccc(OC(F)(F)F)cc1)N[C@@H]1COc2nc([N+](=O)[O-])cn2C1
- solubility kinetic [1]: 32 µg/mL (≈ 79.7 µM)

Compound: O=C(Nc1ccc(OC(F)(F)F)cc1)O[C@@H]1COc2nc([N+](=O)[O-])cn2C1
- AUC(0-inf) [5]: 28500 ng·h/mL
- fold change (FC) [2]: 0.39
- Cmax [6]: 3800 ng/mL
- Kp [7]: 1.5
- half-life [8]: 588 min
- remaining at 1 h [3]: 89%
- solubility kinetic [1]: 5.4 µg/mL (≈ 13.9 µM)
- AUC(0-inf) [9]: 43300 ng·h/mL
- half-life [12]: 246 min
- remaining at 1 h [4]: 88%
- fold change (FC) [11]: 0.02
- Cmax [10]: 1400 ng/mL

Compound: CN(C(=O)O[C@@H]1COc2nc([N+](=O)[O-])cn2C1)c1ccc(OC(F)(F)F)cc1
- fold change (FC) [2]: 5.3
- remaining at 1 h [3]: 1%
- solubility kinetic [1]: 18 µg/mL (≈ 44.7 µM)
- remaining at 1 h [4]: 37%

Compound: O=C(NCc1ccc(OC(F)(F)F)cc1)O[C@@H]1COc2nc([N+](=O)[O-])cn2C1
- solubility kinetic [1]: 10 µg/mL (≈ 24.9 µM)

Compound: C[C@]1(COc2ccc(N3CCC(Oc4ccc(OC(F)(F)F)cc4)CC3)cc2)Cn2cc([N+](=O)[O-])nc2O1
- fold change (FC) [13]: 3
- fold change (FC) [14]: 3

Compound: O=C(COc1ccc(OC(F)(F)F)cc1)N[C@@H]1COc2nc([N+](=O)[O-])cn2C1
- solubility kinetic [1]: 43 µg/mL (≈ 107 µM)

Compound: O=[N+]([O-])c1cn2c(n1)OC[C@@H](NCc1ccc(OC(F)(F)F)cc1)C2
- solubility kinetic [1]: 131 µg/mL (≈ 366 µM)

Compound: O=[N+]([O-])c1cn2c(n1)OC[C@@H](OCc1ccc(OC(F)(F)F)cc1)C2 [PRETOMANID]
- fold change (FC) [13]: 2
- Activity (Salmonella typhimurium [15]): Non-toxic
- Activity (Salmonella typhimurium [16]): Non-toxic
- Activity (Salmonella typhimurium [17]): Non-toxic
- fraction unbound at 10 µM [18]: 0.06
- solubility thermodynamic [19]: 30 µM (≈ 10.8 µg/mL)
- logP [20]: 2.52
- Activity (Salmonella typhimurium [21]): Non-toxic
- solubility thermodynamic [22]: 30 µM (≈ 10.8 µg/mL)
